Only some compounds are listed: those with a hit (about 5.8% of all), similar ones and a draw of the others.
Plk1 PBD FP = Plk1 (human) PBD binding inhibition; P53350; Plk1 PBD phosphopeptide binding, fluorescence polarization; inhibition, %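 (tested at about 20 µM)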; 97,000 tested, 0.13% active; AID 693; in the data active = inhibition above about 34%, passing the limit was not always enough
Pyk2 oligo antag = blocks oligomerization of human Pyk2 in cells. Q14289. Q293 cells, Pyk2 FERM NanoBiT luminescence; hits give low values. z-score (the deposit names both 25 µM and 10 µM). 99,000 tested, 0.83% active;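 active = Z-score of -3 or lower, scaled per plate to the spread of control and sample wells; inactive = z-score above -3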;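 note: negative z-score means lost luminescence so less FERM oligomerization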
Cav32 inh = human Cav3.2 channel inhibition, primary screen. O95180. Cav3.2-expressing cells, Fluo-4 calcium fluorescence FDSS; hits give low values. B-score at 10 µM. 100,000 tested, 4% active;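 active = single-dose well whose peak fluorescence ratio is a statistical outlier from its plate by either plate-standardised score or position-corrected B-score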
FAK inh = inhibitors of human focal adhesion kinase | Q05397 | biochemical FAK kinase activity assay | inhibition, %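 (tested at 7 µM)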 | 97,000 tested, 0.84% active | AID 727; in the data active = inhibition above about 19%;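 note: 0% = DMSO and 100% = reference compound high control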
PLK1 kinase inh = PLK1 (human) kinase inhibition. AID 619. 97,000 tested, 0.53% active. inhibition, % at 10 µM. recombinant PLK1 kinase, TR-FRET peptide phosphorylation;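 active = inhibition of 50% or more in the single-concentration screen; inactive = inhibition below 50%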;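 note: 0% = DMSO max control and 100% = H-89 dihydrochloride min control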
Rev-RRE block = disrupts HIV-1 Rev binding to RRE RNA; P05866; Rev peptide-RRE RNA binding, FRET; inhibition, % at 8 µM; 97,000 tested, 0.79% active; AID 704;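 active = inhibition above the screen-wide mean plus 3 SD, cut at about 35% in these data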;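 note: 0% = median DMSO wells and 100% = median Neomycin B control wells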
Target sequence (P05866 whole entry, looked up): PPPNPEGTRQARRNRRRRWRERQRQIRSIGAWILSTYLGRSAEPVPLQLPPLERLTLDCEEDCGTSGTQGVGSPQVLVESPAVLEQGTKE
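Material: labelled RRE RNA duplex and labelled Rev peptide / Buffer or medium: HEPES pH 7.5 salt buffer with EDTA / Compound dosing: single point, 8 µM final nominal compound concentration / Benchmarks: DMSO low control, neomycin B high control / Timing: 5 min preincubation and 15 min binding, 25 °C / Technique: FRET fluorescence readout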
Active calls of the source: *; · = no result given; [ ] = dose if it differs, or a comment.

SMILES	Plk1 PBD FP	Pyk2 oligo antag	Cav32 inh	FAK inh	PLK1 kinase inh	Rev-RRE block
O=C(CN1CCN(Cc2ccccc2)C1=O)NCc1ccc(Cl)cc1	-42	-0.82	-0.54	0	-10	6
O=C(CSCc1cnn(-c2ccccc2)c1-n1cccc1)NCc1ccc2c(c1)OCO2	7	0.38	-7.7*	1	-10	10
Fc1ccc(CNC(=S)Nc2ccc(Cl)cc2)cc1	-5	0.09	-4.3*	1	-4	-7
CN(C)/C=N/c1cc(=O)[nH]c(=O)n1C	·	·	0.015	·	·	·
N#CN=C1SCCS1	4	0.04	-4.5*	-4	-3	8
CC(C)Oc1ccc(N2CC(C(=O)Nc3ccc(N4CCOCC4)cc3)CC2=O)cc1 (stereo unspecified)	0	0.28	-0.076	0	-5	-3
C=COCCNC(=O)Nc1ccc(Cl)c(Cl)c1	-11	-0.53	-2.1	-4	-10	3
CCC(c1nnnn1CS(=O)(=O)c1ccc(C)cc1)N1CCN(c2nc3ccccc3s2)CC1 (stereo unspecified)	-18	-0.22	0.3	3	-10	4
O=C(COc1ccc(Br)cc1)N1CCOCC1	-11	1.2	1	1	2	3
Cc1ccc(-c2nn3c(C)nnc3s2)cc1NCc1c(F)cccc1Cl	-17	-3.5*	-1.8	2	-3	7
O=C(c1ccccc1)N(Cc1ccccc1)c1ccccn1	-8	-0.16	0.46	6	-2	6
Cc1cccc(-c2nc(CS(=O)CC(=O)N3CCCCC3)c(C)o2)c1 (stereo unspecified)	-7	·	0.49	-1	66*	5
COc1ccc(CCNC(=O)C(=O)NCc2ccc(C(C)C)cc2)cc1OC	6	-0.68	-7.3*	-2	-7	-3
CCOc1ccc(N(CC(=O)N/N=C/c2cc([N+](=O)[O-])ccc2Cl)S(C)(=O)=O)cc1	-5	-1.2	0.08	0	-6	12
COc1ccc(C=Nc2cccc3c(=O)[nH][nH]c(=O)c23)c2ccccc12	5	0.4	0.68	1	-11	9
CCCC(=O)Nc1ccc(C(=O)NNC(=O)COc2ccc(Br)c(C)c2)cc1	-16	3.2	·	4	-10	9
O=c1nc(/C=C/c2ccc(-c3ccc(F)cc3)o2)cc(C(F)(F)F)[nH]1	-14	·	·	2	-40	116*[fluorescence artefact?]
Cc1cccc(NC(=S)N/N=C/c2ccc([N+](=O)[O-])s2)c1	1	0.87	0.58	-5	-7	6
CCN(c1ccccc1)S(=O)(=O)c1ccc(OCc2c(C)noc2C)cc1	8	0.29	-4.4*	1	-16	8
CCCCCCc1cc2cc(C(N)=O)c(=N)oc2cc1O	-84	·	-11*	0	-8	87*[fluorescence artefact?]
COc1ccc(C2(CNC(C)=O)CCOCC2)cc1OC	12	·	·	1	62*	6
COc1cc(/C=C/C(=O)O)ccc1O	·	·	0.6	·	·	·
Nc1c(C(=O)c2ccccc2)sc2snc(SCC(=O)c3ccccc3)c12	-47	0.59	-2.8	9	21	78*
CCCOc1ccc(C(=O)CCC(=O)OCC(=O)Nc2cc(C)on2)cc1	6	·	0.63	-1	-16	7
Cc1cccc(C(=O)Nc2ccccc2C(=O)OCc2c(C)noc2C)c1	-2	-1.3	-2	2	-3	11
SMILES	Plk1 PBD FP	Pyk2 oligo antag	Cav32 inh	FAK inh	PLK1 kinase inh	Rev-RRE block
Cc1ccc(OCC(=O)N2CCN(c3nnc(-c4ccc(C)cc4)c4ccccc34)CC2)cc1	14	-1.9	-7.4*	1	-11	4
CCCCNC(=O)c1onc(CSc2ccc(C(C)C)cc2)c1C(=O)O	2	·	-0.17	-3	-3	-2
CC1(C)N=C(SCC(=O)Nc2ccc(Cl)cc2)C(c2ccc(Cl)cc2)=N1	-5	0.24	-0.76	2	0	18
Cc1ccccc1C(=O)NCCc1nnc(SCC(=O)Nc2nc(-c3ccccc3)cs2)n1C	-8	-1	0.15	-2	-4	6
O=C1COc2ccc(C(=O)CSc3nnc(Cc4cccs4)n3-c3ccccc3)cc2N1	-2	1.7	-5.4*	-1	-1	16
Cc1nn(-c2ccccc2)c(C)c1C(=O)OCC(=O)c1c(N)n(CC(C)C)c(=O)n(C)c1=O	·	-2.4	-3.8*	·	·	·
O=C(Nc1ccc(Cl)c(Cl)c1)N1CC=CCC1	·	1.5	-0.29	·	·	·
O=C(CCCSc1nnnn1-c1cccc2ccccc12)c1ccc(F)cc1	3	-1.7	-4.6*	3	-16	10
Cc1noc(C)c1COc1ccc(C(=O)OCc2nnc(-c3ccc(Cl)cc3)o2)cc1	30	3.3	-6.3*	-13	-8	3
CC(C)(C)[C@H]1C=C(C(N)=O)O[C@@H](OCc2ccc(CO)cc2)C1	·	·	0.31	·	·	·
O=C(Nc1ccccc1)N(CCc1nc2ccccc2[nH]1)C1CCCC1	-30	-0.44	-2.6	4	-7	7
O=C(N1CCN(c2cccc(Cl)c2)CC1)C1(S(=O)(=O)c2ccc(Cl)cc2)CC1	17	1.1	-4.7*	-1	-6	15
O=C(NC(=S)N1CCN(c2c(Cl)cccc2[N+](=O)[O-])CC1)c1cccs1	-33	0.24	-4.3*	-1	-7	3
CCOC(=O)c1c(NS(=O)(=O)c2ccc(Br)cc2)sc2c1CCC2	9	-0.24	-8.5*	5	-5	17
Cn1c(=O)n(C/C=C/c2ccccc2)c(=O)c2c1nc1n2CCCN1c1ccc(F)cc1	·	-1.7	-2.3	·	·	·
CCOC(=O)C1=C(CSc2nc3c(cc2C#N)CN(C)CC3)OC(N)=C(C#N)C1c1ccc(F)cc1 (stereo unspecified)	-42	0.44	·	17	6	57*
COc1ccccc1NS(=O)(=O)c1cc([N+](=O)[O-])ccc1N/N=C/c1c(C)[nH]c2ccccc12	7	-3.1*	-3.1	-2	-9	66*[fluorescence artefact?]
O=C(CSc1ccc(-c2ccc(Cl)cc2)nn1)Nc1ccc2c(c1)OCCO2	·	-0.26	·	·	·	·
Cc1ccccc1NC(NC(=O)c1cccs1)C(Cl)(Cl)Cl (stereo unspecified)	11	0.51	-5.9*	-1	-4	3
COc1cc(/C=C(\C#N)c2nc3ccccc3[nH]2)ccc1Oc1ccc([N+](=O)[O-])cn1	-35	-3.3*	-0.22	5	-1	6
CC(C)COC(=O)n1c(=O)oc2cc(S(=O)(=O)N3CCCCC3)ccc21	3	-3.5*	-1.1	3	-9	4
Cc1ccc(N(CC(=O)NCCSCc2ccco2)S(=O)(=O)c2ccc(C)cc2)cc1	17	0	-5.3*	-1	-11	1
